Laboratory results from PubChem BioAssay.
The source made the active and inactive calls.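 How the source made its calls, unless noted: active means fluorescence slope higher than the sample average by over 3 SD (cut at about -0.22 in these data, passing the limit was not always enough); inactive means the rest.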

What was measured:
[1] = inhibitors of TNFa-induced NFkB p65 translocation, primary screen, imaging, HUVEC, MLSMR starter and 10KST1 sets (AID 438;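 active means inhibition above 20% together with a positive visual image hit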;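 further: compound added about 3h40 before a 20 min TNFalpha stimulation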;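 on inhibition: signal is the nuclear over cytoplasmic p65 intensity ratio per well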); details: HUVEC TNFa-induced p65 nuclear translocation; cell count: measured here: nuclei count (cytotoxicity indicator), at 2.08 µM; inhibition: at 2 µM, stronger effect = higher value, 0% TNFa-plus-vehicle, 100% no-TNFa wells
[2] = endothelial E-selectin expression blockers – imaging, HUVEC, immunofluorescence, MLSMR starter and 10KST1 sets, primary screen (AID 487;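 active means visually confirmed hit in the image check and inhibition above 20%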;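 on inhibition: signal is fraction of cell area covered by stained E-selectin grains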;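 on nuclei count: 100% = median nuclei count of all wells on the same plate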); details: HUVEC TNFalpha-induced E-selectin immunofluorescence imaging, at 2 µM; inhibition: stronger effect = higher value; nuclei count: measured here: cell number, toxicity
[3] = Primary imaging screen for DUSP6 inhibitors that restore phospho-Erk in transfected HeLa cells, chemical complementation (AID 609;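 active means compounds giving at least 50% inhibition in the cell-based MKP-3 phosphatase rescue imaging test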;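 on inhibition: phospho-Erk level distribution per well compared with pooled transfected vehicle control wells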); details: HeLa MKP-3 transfected, phospho-Erk imaging KS statistic, at 10 µM, cells stimulated with TPA for 15 min
[4] = molecular target: Dual specificity protein phosphatase 6 (Homo sapiens) (UniProt Q16828); test: as above; details: HeLa MKP-3 transfected, phospho-Erk imaging KS statistic; at 10 µM; stronger effect = higher value; cells stimulated with TPA for 15 min
Dual specificity protein phosphatase 6 (Homo sapiens), sequence (Q16828 whole entry, looked up): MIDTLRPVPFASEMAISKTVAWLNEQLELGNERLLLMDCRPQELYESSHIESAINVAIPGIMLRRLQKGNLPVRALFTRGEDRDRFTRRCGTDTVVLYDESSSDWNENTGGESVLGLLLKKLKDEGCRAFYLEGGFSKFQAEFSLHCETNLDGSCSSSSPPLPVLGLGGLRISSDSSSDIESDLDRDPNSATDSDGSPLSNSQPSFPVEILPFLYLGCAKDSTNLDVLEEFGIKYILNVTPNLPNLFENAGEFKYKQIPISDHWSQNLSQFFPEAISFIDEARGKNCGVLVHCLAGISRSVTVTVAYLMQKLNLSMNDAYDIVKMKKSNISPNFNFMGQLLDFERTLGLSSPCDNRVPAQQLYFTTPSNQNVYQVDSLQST

[5] = molecular target: Voltage-gated potassium channel subunit beta-2 (Rattus norvegicus) (UniProt P62483); test: inhibitors of rat Kvbeta2 reductase activity – biochemical, NADPH fluorescence, primary screen (AID 622); details: recombinant KvBeta, 4-cyanobenzaldehyde reduction, at 10 µM, stronger effect = higher value;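 further: slope of raw intensity against log time taken from 70 to 1610 s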
Voltage-gated potassium channel subunit beta-2 (Rattus norvegicus), sequence (P62483 whole entry, looked up): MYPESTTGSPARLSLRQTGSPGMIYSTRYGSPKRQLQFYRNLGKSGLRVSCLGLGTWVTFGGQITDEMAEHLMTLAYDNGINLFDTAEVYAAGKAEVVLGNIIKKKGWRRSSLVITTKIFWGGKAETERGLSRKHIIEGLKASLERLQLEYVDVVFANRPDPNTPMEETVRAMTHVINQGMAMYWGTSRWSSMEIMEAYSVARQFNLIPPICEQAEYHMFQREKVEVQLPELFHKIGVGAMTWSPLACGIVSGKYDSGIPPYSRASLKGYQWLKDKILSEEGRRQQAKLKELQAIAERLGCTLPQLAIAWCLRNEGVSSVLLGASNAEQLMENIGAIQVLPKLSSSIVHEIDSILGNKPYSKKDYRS

[6] = molecular target: Voltage-gated potassium channel subunit beta-2 (Rattus norvegicus) (UniProt P62483); test: enhancers of rat Kvbeta2 NADPH turnover – biochemical, NADPH fluorescence, primary screen (AID 623;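 active means NADPH fluorescence slope more negative than the mean of all samples by about 3 SD, 99.7% confidence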;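 further: fluorescence intensity change per second fitted from 20 to 320 s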); details: Recombinant KvBeta, NADPH fluorescence decrease slope, 10 min; at 10 µM; stronger effect = lower value
[7] = molecular target: Muscarinic acetylcholine receptor M4 (Homo sapiens) (UniProt P08173); test: M4-linked GIRK flux change, two-sided – cell-based, HEK293 M4/GIRK, thallium flux, BTC-AM, M4 allosteric agonist project, primary screen (AID 625;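 active means fluorescence slope after compound addition differing from the mean of all tested samples at 99.7% confidence, mostly higher but some lower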;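 further: thallium influx through GIRK channels coupled to M4 in HEK293 cells with BTC-AM dye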); details: at 10 µM, actives lie on both sides
Muscarinic acetylcholine receptor M4 (Homo sapiens), sequence (P08173 whole entry, looked up): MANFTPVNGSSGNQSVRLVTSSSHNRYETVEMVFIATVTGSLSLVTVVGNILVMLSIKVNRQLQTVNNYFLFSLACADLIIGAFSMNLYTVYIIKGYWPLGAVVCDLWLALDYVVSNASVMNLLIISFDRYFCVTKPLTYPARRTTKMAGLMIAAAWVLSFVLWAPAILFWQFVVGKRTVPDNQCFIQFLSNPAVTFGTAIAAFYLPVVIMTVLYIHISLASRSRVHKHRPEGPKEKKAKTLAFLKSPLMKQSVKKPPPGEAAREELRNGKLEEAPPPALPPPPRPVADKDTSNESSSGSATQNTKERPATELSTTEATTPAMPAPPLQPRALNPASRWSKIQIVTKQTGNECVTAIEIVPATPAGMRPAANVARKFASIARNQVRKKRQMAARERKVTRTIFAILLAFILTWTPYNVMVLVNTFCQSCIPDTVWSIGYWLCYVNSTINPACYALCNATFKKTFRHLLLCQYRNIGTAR
Outline: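 Material: M4/GIRK1/GIRK2 stable HEK293 cell line. Medium: pH 7.3 thallium assay buffer. Dosing: single compound concentration, 10 µM final. Schedule: 1 h dye loading, 2 min kinetic read. Measured by: kinetic fluorescence with BTC-AM dye. Read-out: post-addition slope, 15–24 s, of baseline-normalized fluorescence. Benchmarks: carbachol and DMSO controls.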

[8] = inhibitors of larval lipid processing in zebrafish, primary screen, whole organism, PED6 fluorescence, gall bladder and intestine (AID 686;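 active means a full or partial loss of lipid-probe fluorescence in the fish gall bladder, intestine or both, judged by eye; inactive means no fluorescence loss, or compound toxic to the fish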;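 further: larvae 5 to 7 days old with five fish per well; signal comes from phospholipase A2 cleavage of quenched PED6 carried via bile; overnight exposure to compound and PED6 before scoring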); details: Zebrafish larvae PED6 lipid processing, fluorescence scoring; screened at 20 µM (by protocol)
Outline: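 System: live zebrafish larvae aged 5-7 days, whole organism; measure: graded gall bladder and intestinal fluorescence inhibition per well; incubation: overnight exposure; reagent: ingested quenched lipid PED6 at 100 nM; signal: By-eye fluorescence microscopy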

[9] = loss of swimming-algae plug formation – whole organism, Chlamydomonas reinhardtii, WT vs cilia-less mutant, absorbance, 96-well, primary screen (AID 463189;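 active means inhibition at or above 50% relative to wild type and mutant plate controls; inactive means inhibition below 50%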;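 further: 0% = wild type cc124 cells in DMSO and 100% = ciliumless bld1 mutant cells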); details: Chlamydomonas reinhardtii gravitaxis, OD600 absorbance, 2 days; at 10 µM; stronger effect = higher value
[10] = measured here: cell density z-score
[11] = measured here: nuclear c-Myc green intensity z-score
[12] = measured here: nuclear pErk red intensity z-score, stronger effect = higher value

| SMILES | cell count [1] | inhibition [1] | inhibition [2] | nuclei count [2] | z-score [3, 10] | z-score [3, 11] | z-score [3, 12] | inhibition [4] | fluorescence slope [5] | NADPH fluorescence slope [6] | fluorescence slope [7] | outcome [8] | inhibition [9] |
| --- | --- | --- | --- | --- | --- | --- | --- | --- | --- | --- | --- | --- | --- |
| CC(=O)NCC(=O)OCN1C(=O)c2ccccc2C1=O | 520 | -8.8% (inactive) | -105% (inactive) | 154% | 0.466 | -1.64 | -0.405 | 15.9% (inactive) | -0.376 (inactive) | 7.5e-06 (inactive) | 0.00573 (inactive) | inactive | 20% (inactive) |
| CCOC(=O)C1=C(C)NC(=O)C1CC(=O)Nc1ccccc1 (stereo unspecified) | 377 | -4.8% (inactive) | -73.4% (inactive) | 139% | -0.173 | 0.561 | 0.408 | 3.42% (inactive) | -0.443 (inactive) | -0.000122 (inactive) | 0.00567 (inactive) | inactive | -5.87% (inactive) |
| S=c1[nH]nc(-c2ccco2)n1C1CCCCC1 | 638 | -2.9% (inactive) | 6.6% (inactive) | 143% | -0.759 | -0.86 | -1.13 | -7.67% (inactive) | -0.495 (inactive) | -4e-05 (inactive) | 0.00615 (inactive) | inactive | -19.8% (inactive) |
| CCOc1ccccc1C(=O)NCCCCCC(=O)O | 421 | -9.4% (inactive) | -419% (inactive) | 193% | 0.279 | -0.756 | 0.2 | 1.42% (inactive) | -0.472 (inactive) | -9.6e-05 (inactive) | 0.00537 (inactive) | inactive | 0.493% (inactive) |
| CCCCN(C(=O)CCC(=O)O)C1CC(=O)N(c2ccc(OCCC)cc2)C1=O (stereo unspecified) | 639 | 5.2% (inactive) | -33% (inactive) | 116% | -0.992 | -0.45 | -0.105 | -9.53% (inactive) | -0.464 (inactive) | -2.3e-05 (inactive) | 0.00463 (inactive) | inactive | -0.122% (inactive) |
| O=C1C2ON(c3ccccc3)C(c3cccnc3)C2C(=O)N1Cc1ccccc1 (stereo unspecified) | 620 | -11% (inactive) | -48.8% (inactive) | 177% | 0.802 | 0.656 | -1.11 | 2.71% (inactive) | -0.512 (inactive) | -5.7e-05 (inactive) | 0.00545 (inactive) | inactive | -1.68% (inactive) |
| C=C(C)Cn1c(-c2ccc(OC)cc2)nc2ccccc21 | 377 | 0.8% (inactive) | -113% (inactive) | 157% | -0.296 | -0.903 | 0.627 | -6.86% (inactive) | -0.461 (inactive) | -0.000111 (inactive) | 0.00384 (inactive) | inactive; toxic | 25.6% (inactive) |
| CC1CCN(c2[nH]c(=S)c(C#N)c3c2CCCC3)CC1 | 383 | -5.9% (inactive) | -5.3% (inactive) | 140% | 0.378 | -0.606 | 1.46 | 1.42% (inactive) | -0.469 (inactive) | -0.000131 (inactive) | 0.00501 (inactive) | inactive | 19.3% (inactive) |
| O=C1CCC(=O)N1c1nc2n(n1)C(c1ccccc1)C=C(c1ccc(Br)cc1)N2 (stereo unspecified) | 369 | 3% (inactive) | -50% (inactive) | 71.6% | 0.246 | -0.538 | -1.14 | 3.56% (inactive) | -0.374 (inactive) | -9.5e-05 (inactive) | 0.0047 (inactive) | inactive | 17.5% (inactive) |
| CC1(C)Cc2c(C#N)c(OCC(=O)c3ccccc3)nc(-c3ccoc3)c2CO1 | 547 | -9.6% (inactive) | 14.2% (inactive) | 98.1% | 0.66 | -1.5 | -0.876 | -0.233% (inactive) | -0.465 (inactive) | 2.6e-05 (inactive) | 0.00542 (inactive) | inactive | 56.8% (active) |
| COCCCn1c(C)nc2c(c1=O)c1nc3ccccc3nc1n2CCc1ccccc1 | 709 | 4.3% (inactive) | 18.7% (inactive) | 162% | -0.739 | -0.364 | -0.291 | -9.53% (inactive) | -0.341 (inactive) | -5.1e-05 (inactive) | 0.00467 (inactive) | inactive | 8.3% (inactive) |
| CCCOc1ccccc1C(=O)NCCCC(=O)O | 697 | 10.3% (inactive) | -31.2% (inactive) | 137% | 0.264 | 0.35 | -1.68 | 1.63% (inactive) | -0.447 (inactive) | -6.8e-05 (inactive) | 0.00573 (inactive) | inactive | 23.9% (inactive) |
| c1ccc2c(N3CCCCC3)nc(N3CCCCC3)nc2c1 | 497 | -2.8% (inactive) | 20.7% (inactive) | 159% | -1.53 | 0.598 | 1.04 | 1.9e-07% (inactive) | -0.388 (inactive) | -3.5e-05 (inactive) | 0.00468 (inactive) | inactive | 4.68% (inactive) |
| Cc1nn(CCO)c2c1C(=O)CCC2 | 514 | -5.8% (inactive) | -16.6% (inactive) | 166% | 1.33 | -0.18 | -0.238 | 5.95% (inactive) | -0.382 (inactive) | -2.1e-05 (inactive) | 0.00488 (inactive) | inactive | -6.32% (inactive) |
| CCCn1nc(Oc2nc(SC)nc(N(C)C)n2)ccc1=O | 340 | -6.1% (inactive) | -38% (inactive) | 91.9% | 1.7 | -0.0746 | -1.32 | 16.1% (inactive) | -0.491 (inactive) | 3.6e-05 (inactive) | 0.00516 (inactive) | inactive | -11.7% (inactive) |
| CCCc1cc(=O)oc2c(C)c(O)c(CN3CCCCC3)cc12 | 657 | -2.4% (inactive) | -23.3% (inactive) | 157% | -0.426 | -0.355 | 0.314 | 1.04% (inactive) | -0.00538 (inactive) | -1.8e-06 (inactive) | 0.00467 (inactive) | inactive | 0.97% (inactive) |
| Cc1c(C2CC(=O)N(c3ccccc3)C2=O)[nH]n(-c2ccccc2)c1=O (stereo unspecified) | 618 | 4.4% (inactive) | -97.6% (inactive) | 143% | -1.05 | 0.971 | 0.084 | -7.86% (inactive) | -0.488 (inactive) | -5.3e-05 (inactive) | 0.00493 (inactive) | inactive | 6.43% (inactive) |
| C=CCNc1nc(N2CCCCC2)c(C#N)c2c1CN(Cc1ccccc1)CC2 | 504 | -15.8% (inactive) | -82.3% (inactive) | 127% | 0.348 | -0.299 | -0.89 | -9.53% (inactive) | -0.473 (inactive) | -5.4e-05 (inactive) | 0.00373 (inactive) | inactive | 0.584% (inactive) |
| CN1CCc2c(C#N)c(N3CCCCC3)nc(NCc3ccccc3)c2C1 | 577 | -13.5% (inactive) | -93.5% (inactive) | 143% | 0.729 | -1.12 | 0.497 | -2.09% (inactive) | -0.422 (inactive) | -6.7e-05 (inactive) | 0.00359 (inactive) | inactive | 7.09% (inactive) |
| Brc1ccc2c(c1)CNc1c(ncnc1N1CCOCC1)O2 | 521 | -0.7% (inactive) | 2% (inactive) | 90% | -1.15 | 1.47 | 1.59 | 3.42% (inactive) | -0.429 (inactive) | 2.8e-05 (inactive) | 0.00419 (inactive) | inactive | 24.2% (inactive) |
| CC(C)CNc1nc2c(c(=O)n(C)c(=O)n2C)n1Cc1cccc(Br)c1 | 696 | 0.6% (inactive) | -160% (inactive) | 174% | 0.789 | -0.339 | -0.433 | 7.93% (inactive) | -0.498 (inactive) | -3.9e-05 (inactive) | 0.00519 (inactive) | inactive | 13.3% (inactive) |
| COC(=O)c1ccc(C2/C(=C(\O)c3cccc(OC)c3)C(=O)C(=O)N2CCCN2CCOCC2)cc1 (stereo unspecified) | 620 | -10.1% (inactive) | -57.4% (inactive) | 150% | 0.836 | -1.51 | -1.62 | 20.2% (inactive) | -0.507 (inactive) | -2e-05 (inactive) | 0.00584 (inactive) | inactive | 14.7% (inactive) |
| COc1ccc(C(=O)c2ccc(N3CCOCC3)cc2)c(OC)c1 | 624 | -6.6% (inactive) | -21.8% (inactive) | 99.4% | -2.58 | 0.925 | 1.09 | 5.95% (inactive) | -0.488 (inactive) | -6.2e-05 (inactive) | 0.00684 (inactive) | inactive | -11.4% (inactive) |
| COc1ccc(OC)c(C2C(C#N)=C(N)Oc3cc(C)n(Cc4ccccn4)c(=O)c32)c1 (stereo unspecified) | 736 | 3.4% (inactive) | -76% (inactive) | 167% | 0.84 | 0.709 | -0.214 | 13.2% (inactive) | -0.443 (inactive) | -7.4e-05 (inactive) | 0.0059 (inactive) | inactive | 11.4% (inactive) |
| CC1(C)C2CCC1(C)C(NC(=O)CCN1CCCCC1)C2 (stereo unspecified) | 570 | -3.7% (inactive) | -89.2% (inactive) | 163% | 0.233 | 1.96 | 0.463 | 5.95% (inactive) | -0.4 (inactive) | -4.2e-05 (inactive) | 0.00508 (inactive) | inactive | 55.5% (active) |
| c1nc(NC2CCCCC2)c2[nH]cnc2n1 | 743 | -1.9% (inactive) | -76.5% (inactive) | 168% | -1.06 | 0.0486 | -0.156 | 9.91% (inactive) | -0.483 (inactive) | -6.4e-05 (inactive) | 0.00575 (inactive) | inactive | 3.23% (inactive) |
| CC1(C)Cc2c(C#N)c(N3CCN(C(=O)c4ccco4)CC3)nc(Cc3ccccc3)c2CO1 | 541 | -6.6% (inactive) | 2.1% (inactive) | 97.1% | 1.26 | -0.345 | -0.81 | 12.8% (inactive) | -0.499 (inactive) | 4.3e-05 (inactive) | 0.00414 (inactive) | inactive | 16.1% (inactive) |
